# Reference: ChEMBL document CHEMBL1671716, “Antimicrobial susceptibility patterns for recent clinical isolates of anaerobic bacteria in South Korea” (2010)
# Key:
# [1] = system: Anaerococcus prevotii; assay: Antimicrobial activity against Anaerococcus prevotii assessed as percent susceptible isolates after 48 hrs by agar dilution method; type: functional
# [2] = system: Schaalia odontolytica; assay: Antimicrobial activity against Actinomyces odontolyticus after 48 hrs by agar dilution method; type: functional
# In short: (§1)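 MICs on clinical anaerobe isolates by the CLSI agar dilution method. Inoculum of 10^5 CFU applied with a Steers replicator. Plates incubated 48 h at 37°C in an anaerobic chamber.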
# [3] = system: Actinomyces israelii; assay: Antimicrobial activity against Actinomyces israelii after 48 hrs by agar dilution method; type: functional; in short: as §1
# [4] = system: Eggerthella lenta; assay: Antimicrobial activity against Eubacterium lentum after 48 hrs by agar dilution method; type: functional
# In short: (§2)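 CLSI agar dilution (M11-A7); inoculum 10^5 CFU applied by replicator; plates incubated anaerobically 48 h at 37°C. For piperacillin-tazobactam, tazobactam held constant at 4 μg/ml.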
# [5] = system: Actinomyces israelii; assay: Antimicrobial activity against Actinomyces israelii assessed as percent resistant isolates after 48 hrs by agar dilution method; type: functional
# In short: (§3)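 CLSI agar dilution on recent Korean clinical anaerobe isolates. Inoculum 10^5 CFU per spot by replicator. Plates incubated in an anaerobic chamber at 37°C for 48 h. For piperacillin plus tazobactam, tazobactam was held constant at 4 μg/ml. Resistance and susceptibility rates derived from MICs.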
# [6] = system: Eubacterium sp.; assay: Antimicrobial activity against Eubacterium sp. assessed as percent susceptible isolates after 48 hrs by agar dilution method; type: functional; in short: as §2
# [7] = system: Parabacteroides distasonis; assay: Antimicrobial activity against Bacteroides distasonis after 48 hrs by agar dilution method; type: functional; in short: as §1
# [8] = system: Actinomyces israelii; assay: Antimicrobial activity against Actinomyces israelii assessed as percent susceptible isolates after 48 hrs by agar dilution method; type: functional
# [9] = system: Bifidobacterium sp.; assay: Antimicrobial activity against Bifidobacterium sp. after 48 hrs by agar dilution method; type: functional; in short: as §1
# [10] = system: Bacteroides thetaiotaomicron; assay: Antimicrobial activity against Bacteroides thetaiotaomicron assessed as percent susceptible isolates after 48 hrs by agar dilution method; type: functional
# [11] = system: Eggerthella lenta; assay: Antimicrobial activity against Eubacterium lentum assessed as percent susceptible isolates after 48 hrs by agar dilution method; type: functional; in short: as §2
# [12] = system: Hoylesella oralis; assay: Antimicrobial activity against Prevotella oralis assessed as percent susceptible isolates after 48 hrs by agar dilution method; type: functional
# In short: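 CLSI agar dilution MIC testing of clinical isolates. 10^5 CFU spotted by replicator, plates incubated 48 h at 37°C in an anaerobic chamber. Susceptibility rates derived from the MICs.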
# [13] = system: Prevotella buccae; assay: Antimicrobial activity against Prevotella buccae assessed as percent resistant isolates after 48 hrs by agar dilution method; type: functional, Segatella buccae; in short: as §3
# [14] = system: Eubacterium sp.; assay: Antimicrobial activity against Eubacterium sp. assessed as percent resistant isolates after 48 hrs by agar dilution method; type: functional; in short: as §3
# [15] = system: Bacteroides ovatus; assay: Antimicrobial activity against Bacteroides ovatus after 48 hrs by agar dilution method; type: functional; in short: as §1
# [16] = system: Schaalia odontolytica; assay: Antimicrobial activity against Actinomyces odontolyticus assessed as percent resistant isolates after 48 hrs by agar dilution method; type: functional; in short: as §3
# [17] = system: Phocaeicola vulgatus; assay: Antimicrobial activity against Bacteroides vulgatus assessed as percent resistant isolates after 48 hrs by agar dilution method; type: functional; in short: as §3
# [18] = system: Parabacteroides distasonis; assay: Antimicrobial activity against Bacteroides distasonis assessed as percent resistant isolates after 48 hrs by agar dilution method; type: functional; in short: as §3
# [19] = system: Peptostreptococcus anaerobius; assay: Antimicrobial activity against Peptostreptococcus anaerobius after 48 hrs by agar dilution method; type: functional; in short: as §2
# [20] = system: Bifidobacterium sp.; assay: Antimicrobial activity against Bifidobacterium sp. assessed as percent susceptible isolates after 48 hrs by agar dilution method; type: functional; in short: as §2
# [21] = system: Parvimonas micra; assay: Antimicrobial activity against Peptostreptococcus micros after 48 hrs by agar dilution method; type: functional; in short: as §2
# [22] = system: Prevotella intermedia; assay: Antimicrobial activity against Prevotella intermedia after 48 hrs by agar dilution method; type: functional; in short: as §2
# [23] = system: Phocaeicola vulgatus; assay: Antimicrobial activity against Bacteroides vulgatus after 48 hrs by agar dilution method; type: functional; in short: as §1
# [24] = system: Clostridium perfringens; assay: Antimicrobial activity against Clostridium perfringens after 48 hrs by agar dilution method; type: functional
# [25] = system: Porphyromonas asaccharolytica; assay: Antimicrobial activity against Porphyromonas asaccharolytica after 48 hrs by agar dilution method; type: functional; in short: as §2
# [26] = system: Fusobacterium necrogenes; assay: Antimicrobial activity against Fusobacterium necrogenes after 48 hrs by agar dilution method; type: functional; in short: as §2
# [27] = system: Clostridium perfringens; assay: Antimicrobial activity against Clostridium perfringens assessed as percent susceptible isolates after 48 hrs by agar dilution method; type: functional
smiles,measurement,setting,value
COc1c(N2C[C@@H]3CCCN[C@@H]3C2)c(F)cc2c(=O)c(C(=O)O)cn(C3CC3)c12 [MOXIFLOXACIN],Activity,[1],87%
same,MIC50,[2],1 µg/mL
same,MIC90,[2],2 µg/mL
same,MIC50,[3],1 µg/mL
same,MIC90,[3],2 µg/mL
same,MIC50,[4],1 µg/mL
same,MIC90,[4],2 µg/mL
same,Activity,[5],0%
same,Activity,[6],92%
same,MIC50,[7],2 µg/mL
same,MIC90,[7],16 µg/mL
same,Activity,[8],92%
same,MIC50,[9],1 µg/mL
same,MIC90,[9],2 µg/mL
same,Activity,[10],72%
same,Activity,[11],92%
same,Activity,[12],56%
same,Activity,[13],11%
same,Activity,[14],0%
same,MIC50,[15],2 µg/mL
same,MIC90,[15],16 µg/mL
same,Activity,[16],0%
same,Activity,[17],18%
same,Activity,[18],18%
same,MIC50,[19],0.125 µg/mL
same,MIC90,[19],0.25 µg/mL
same,Activity,[20],92%
same,MIC50,[21],0.125 µg/mL
same,MIC90,[21],0.25 µg/mL
same,MIC,[22],0.5 µg/mL
same,MIC50,[22],0.5 µg/mL
same,MIC90,[22],0.5 µg/mL
same,MIC50,[23],2 µg/mL
same,MIC90,[23],16 µg/mL
CCC[C@@H]1C[C@@H](C(=O)N[C@@H]([C@H]2O[C@H](SC)[C@H](O)[C@@H](O)[C@H]2O)[C@H](C)Cl)N(C)C1 [CLINDAMYCIN],Activity,[1],60%
same,MIC,[2],0.06 µg/mL
same,MIC50,[2],0.06 µg/mL
same,MIC90,[2],> 128 µg/mL
same,MIC50,[24],2 µg/mL
same,MIC90,[24],4 µg/mL
same,MIC,[25],0.06 µg/mL
same,MIC,[3],0.06 µg/mL
same,MIC50,[3],0.06 µg/mL
same,MIC90,[3],> 128 µg/mL
same,MIC,[26],0.06 µg/mL
same,MIC,[4],0.06 µg/mL
same,MIC50,[4],0.06 µg/mL
same,MIC90,[4],> 128 µg/mL
same,Activity,[5],15%
same,Activity,[6],85%
same,MIC50,[7],> 128 µg/mL
same,MIC90,[7],> 128 µg/mL
same,Activity,[27],80%
same,Activity,[8],85%
same,MIC,[9],0.06 µg/mL
same,MIC50,[9],0.06 µg/mL
same,MIC90,[9],> 128 µg/mL
same,Activity,[10],16%
same,Activity,[11],85%
same,Activity,[12],50%
same,Activity,[14],15%
same,MIC50,[15],> 128 µg/mL
same,MIC90,[15],> 128 µg/mL
same,Activity,[16],15%
same,Activity,[17],68%
same,Activity,[18],68%
same,MIC50,[19],0.125 µg/mL
same,MIC90,[19],64 µg/mL
same,Activity,[20],85%
same,MIC50,[21],0.125 µg/mL
same,MIC90,[21],64 µg/mL
same,MIC50,[22],≤ 0.06 µg/mL
same,MIC90,[22],≤ 0.06 µg/mL
same,MIC50,[23],> 128 µg/mL
same,MIC90,[23],> 128 µg/mL
C[C@@H](O)[C@H]1C(=O)N2C(C(=O)O)=C(SCCNC=N)C[C@H]12 [IMIPENEM ANHYDROUS],Activity,[1],100%
same,MIC50,[2],0.06 µg/mL
same,MIC90,[2],0.5 µg/mL
same,MIC50,[24],0.125 µg/mL
same,MIC90,[24],0.125 µg/mL
same,MIC,[25],0.02 µg/mL
same,MIC50,[3],0.06 µg/mL
same,MIC90,[3],0.5 µg/mL
same,MIC,[26],0.02 µg/mL
same,MIC50,[4],0.06 µg/mL
same,MIC90,[4],0.5 µg/mL
same,Activity,[5],0%
same,Activity,[6],100%
same,MIC50,[7],0.5 µg/mL
same,MIC90,[7],4 µg/mL
same,Activity,[27],100%
same,Activity,[8],100%
same,MIC50,[9],0.06 µg/mL
same,MIC90,[9],0.5 µg/mL
same,Activity,[10],95%
same,Activity,[11],100%
same,Activity,[12],100%
same,Activity,[13],0%
same,Activity,[14],0%
same,MIC50,[15],0.5 µg/mL
same,MIC90,[15],4 µg/mL
same,Activity,[16],0%
same,Activity,[17],4%
same,Activity,[18],4%
same,MIC50,[19],0.125 µg/mL
same,MIC90,[19],2 µg/mL
same,Activity,[20],100%
same,MIC50,[21],0.125 µg/mL
same,MIC90,[21],2 µg/mL
same,MIC,[22],0.02 µg/mL
same,MIC50,[22],0.03 µg/mL
same,MIC90,[22],0.06 µg/mL
same,MIC50,[23],0.5 µg/mL
same,MIC90,[23],4 µg/mL
